The source of these data is ChEMBL document CHEMBL1140462, “Convenient synthesis of indeno[1,2-c]isoquinolines as constrained forms of 3-arylisoquinolines and docking study of a topoisomerase I inhibitor into DNA-topoisomerase I complex” (Bioorg Med Chem Lett, 2007).

The subject of one experiment is A549. Kind of experiment: Cytotoxicity against human A549 cells by SRB assay. The class given is functional, cell-based. A digest of the protocol:
(§1)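 Panel of four human tumour lines: A549 (lung), SKOV-3 (ovarian), SK-MEL-2 (melanoma) and HCT 15 (colon). Each was exposed to compound in vitro, and cytotoxicity was read out by sulforhodamine B (SRB) staining.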
(In general: In SRB staining, fixed cells bind dye roughly in proportion to their protein.)

The next experiment deals with HCT-15. Kind of experiment: Cytotoxicity against human HCT15 cells by SRB assay. The class given is functional, cell-based. A digest of the protocol: as §1
Experiment [1] in a line: Cytotoxicity against human OV3 cells by SRB assay. Type of experiment: functional, cell-based. Summed up:
as §1

A further experiment relates to SK-MEL-2. Kind of experiment: Cytotoxicity against human SK-MEL-2 cells by SRB assay. Type of experiment: functional, cell-based. A digest of the protocol: as §1
For experiment [2], the target named is T1, DNA topoisomerase 1 (Homo sapiens) (UniProt P11387).
T1 sequence (whole entry): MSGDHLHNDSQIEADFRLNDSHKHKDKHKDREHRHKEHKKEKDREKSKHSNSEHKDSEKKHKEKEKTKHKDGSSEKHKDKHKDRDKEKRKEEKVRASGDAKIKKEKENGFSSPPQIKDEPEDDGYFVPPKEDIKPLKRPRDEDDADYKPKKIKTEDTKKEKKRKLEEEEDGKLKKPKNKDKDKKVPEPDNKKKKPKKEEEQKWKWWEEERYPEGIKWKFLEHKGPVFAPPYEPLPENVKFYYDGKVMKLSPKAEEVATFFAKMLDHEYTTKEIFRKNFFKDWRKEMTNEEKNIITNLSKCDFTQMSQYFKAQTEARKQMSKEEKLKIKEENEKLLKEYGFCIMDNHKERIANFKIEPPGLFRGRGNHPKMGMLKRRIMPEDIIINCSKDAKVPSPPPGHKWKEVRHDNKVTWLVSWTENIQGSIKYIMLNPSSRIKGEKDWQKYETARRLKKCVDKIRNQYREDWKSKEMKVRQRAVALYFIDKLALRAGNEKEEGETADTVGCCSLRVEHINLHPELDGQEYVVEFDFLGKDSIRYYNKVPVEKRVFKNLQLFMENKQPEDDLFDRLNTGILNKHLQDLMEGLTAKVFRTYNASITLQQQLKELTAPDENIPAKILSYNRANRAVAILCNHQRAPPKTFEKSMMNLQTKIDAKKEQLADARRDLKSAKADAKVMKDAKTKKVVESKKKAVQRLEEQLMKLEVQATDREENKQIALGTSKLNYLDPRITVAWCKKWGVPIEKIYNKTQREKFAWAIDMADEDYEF
As to the kind of experiment: Inhibition of topoisomerase 1 by supercoiled DNA unwinding method relative to camptothecin. The class given is functional.

Calls of active or inactive are those of the source. No cut-off for these calls is given here.

As for `CC[C@@]1(O)C(=O)OCc2c1cc1n(c2=O)Cc2cc3ccccc3nc2-1` [CAMPTOTHECIN], the concentration for half-maximal inhibition (IC50) (usually the concentration that inhibits the measured activity by half) with A549 was determined as 0.067 µM; in the experiment on HCT-15, 0.08 µM; in experiment [1], 0.024 µM; in the experiment on SK-MEL-2 it was 0.075 µM. Besides, the outcome in experiment [2] was Active.
For the molecule `COc1ccc(Cn2c3c(c4cc(C)ccc4c2=O)C(OCC(C)C)c2ccccc2-3)cc1` (stereo not drawn), the results for the IC50 (with A549; in experiment [1]; with SK-MEL-2) were 1.87 µM, 1.63 µM and 2.07 µM, respectively. The result in experiment [2] was Active.
`COc1cccc2c1C(=O)c1c(O)c3c(c(O)c1C2=O)C[C@@](O)(C(=O)CO)C[C@@H]3O[C@H]1C[C@H](N)[C@H](O)[C@H](C)O1` (stereo in doubt) [DOXORUBICIN] displayed a half-inhibitory concentration (IC50) in experiment [1] of 1.17 µM.
In the case of `Cn1c2c(c3ccccc3c1=O)C(=O)c1ccccc1-2`, the IC50 was found to be 23.5 µM in the experiment with A549, 30.6 µM with HCT-15, 81 µM in experiment [1] and 90.2 µM with SK-MEL-2.
As to `COc1ccc(Cn2c3c(c4cc(C)ccc4c2=O)C(OC(C)C)c2ccccc2-3)cc1` (stereo not drawn), the concentration for half-maximal inhibition (IC50) in the experiment with A549 was determined as 6.22 µM; in the experiment on HCT-15, 0.91 µM; in experiment [1], 1.21 µM; in the experiment with SK-MEL-2 it was 2.43 µM. Further, in experiment [2], the outcome was Active.
Take `CCCCOC1c2ccccc2-c2c1c1cc(C)ccc1c(=O)n2Cc1ccc(OC)cc1` (stereo not drawn): the IC50 was found to be 3.24 µM in the experiment on A549, 4.4 µM with HCT-15, 2.01 µM in experiment [1] and 3.37 µM with SK-MEL-2.
Turning to `CCCOC1c2ccccc2-c2c1c1cc(C)ccc1c(=O)n2Cc1ccc(OC)cc1` (stereo not drawn), the IC50 in the experiment with A549 stood at 3.45 µM; in the experiment with HCT-15, 1.42 µM; in experiment [1] it was 5.76 µM; in the experiment with SK-MEL-2, 6.26 µM. In experiment [2], the result was Active.
`Cc1ccc2c(=O)n(C)c3c(c2c1)C(=O)c1ccccc1-3`: the half-maximal inhibitory concentration (IC50) in the experiment on A549 turned out to be 20.1 µM; in the experiment with HCT-15 it was 14.3 µM; in experiment [1], 16.3 µM; with SK-MEL-2, 17.1 µM.
Consider `CCCCCOC1c2ccccc2-c2c1c1cc(C)ccc1c(=O)n2Cc1ccc(OC)cc1` (stereo not drawn), for which the IC50 with A549 was 11.2 µM; in the experiment with HCT-15, 5.59 µM; in experiment [1], 5.7 µM; with SK-MEL-2 it was 11.2 µM.
As to `CCOC1c2ccccc2-c2c1c1cc(C)ccc1c(=O)n2Cc1ccc(OC)cc1` (stereo not drawn), the half-maximal inhibitory concentration (IC50) in the experiment with A549 amounted to 6.71 µM; in the experiment on HCT-15, 1.93 µM; in experiment [1] it was 5.89 µM; in the experiment on SK-MEL-2, 3.6 µM.
For `COc1ccc(Cn2c3c(c4cc(C)ccc4c2=O)C(O)c2ccccc2-3)cc1` (stereo not drawn) the same measures were 100 µM, 20.2 µM, 71 µM and 181 µM.
For `Cc1ccc2c(=O)n(C)c3c(c2c1)Cc1ccccc1-3` the same measures were 130 µM, 20.1 µM, 261 µM and 80.3 µM.
`COC1c2ccccc2-c2c1c1cc(C)ccc1c(=O)n2C` (stereo not drawn): the half-inhibitory concentration (IC50) in the experiment on A549 was determined as 130 µM; with HCT-15, 20.9 µM; in experiment [1], 60.1 µM; in the experiment on SK-MEL-2 it was 70.3 µM.
On to `CCCCOC1c2ccccc2-c2c1c1cc(C)ccc1c(=O)n2C` (stereo not drawn), for which the IC50 with A549 was determined as 110 µM; in the experiment with HCT-15, 10.2 µM; in experiment [1], 30.5 µM; in the experiment on SK-MEL-2, 20.9 µM.
Take `COc1ccc(Cn2c3c(c4cc(C)ccc4c2=O)Cc2ccccc2-3)cc1`: the IC50 stood at 51 µM in the experiment with A549, 8.9 µM in the experiment on HCT-15, 23.2 µM in experiment [1] and 31.9 µM in the experiment on SK-MEL-2.
For `Cn1c2c(c3ccccc3c1=O)Cc1ccccc1-2` the same measures were 30.1 µM, 20.5 µM, 30.6 µM and 130 µM.
The matching figures for `COc1ccc(Cn2c3c(c4cc(C)ccc4c2=O)C(OC)c2ccccc2-3)cc1` (stereo not drawn): 10.2 µM, 1.11 µM, 1.36 µM and 15.2 µM.
For `CCOC1c2ccccc2-c2c1c1cc(C)ccc1c(=O)n2C` (stereo not drawn) the same measures were 90 µM, 20.6 µM, 70.9 µM and 40.9 µM.
Consider `CCCCCOC1c2ccccc2-c2c1c1cc(C)ccc1c(=O)n2C` (stereo not drawn), for which the 50% inhibitory concentration (IC50) in the experiment on A549 turned out to be 16.2 µM; with HCT-15 it was 22 µM; in experiment [1] it was 13.3 µM; in the experiment on SK-MEL-2, 26.5 µM.
The matching figures for `COc1ccc(Cn2c3c(c4cc(C)ccc4c2=O)C(=O)c2ccccc2-3)cc1`: 155 µM, 171 µM, 102 µM and 158 µM.
The matching figures for `Cc1ccc2c(=O)n(C)c3c(c2c1)C(OCC(C)C)c1ccccc1-3` (stereo not drawn): 28.2 µM, 27.4 µM, 38.4 µM and 10.5 µM.
The matching figures for `CCCOC1c2ccccc2-c2c1c1cc(C)ccc1c(=O)n2C` (stereo not drawn): 40.6 µM, 10.9 µM, 70.7 µM and 80.3 µM.
